From paper PMC4254850 (Clinical cancer research : an official journal of the …, 2014)
“Also recorded” adds a separate entry of the source.

Experiments:
[1] = tested on: human tumor xenograft models with PIK3CA mutations; details: in vivo; cited from earlier work
[2] = Phase I dose escalation: MTD, DLTs and toxicities; assay type: in vivo, human
Outline: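 Open-label, four-centre, 3+3 escalation in metastatic solid-tumour patients. Test compound taken orally from 2 mg, QD (2–96 mg) then BID (48–72 mg), in continuous 4-week cycles after a single-dose run-in with 5–7 day washout. Toxicities graded by CTCAE v4.03. DLTs assessed over run-in plus first cycle. MTD: highest level with ≤1 of 6 patients showing DLT. Descriptive statistics.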

class III PI3K = details: cited from earlier work
[3] = tested on: mammalian target of rapamycin (mTOR); details: cited from earlier work
[4] = tested on: AKT phosphorylation (pAKT) in platelet-rich plasma (PRP); test: AKT phosphorylation in platelet-rich plasma; assay type: in vivo, human
Outline: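 Oral single-dose run-in (Cycle 0, Day 1): citrated blood taken pre-dose and at 1, 2, 6, 24, 48 and 72 h, plus pre-dose on Cycle 1, Day 15. Spun 200 × g, 4°C, 15 min; PRP stabilised with phosphatase inhibitor, lysed with PMSF-containing buffer, snap-frozen. Phospho- and total AKT by quantitative electrochemiluminescent assay with recombinant active AKT standard curve per plate and spiked QC samples. p-AKT/total AKT expressed as % change from pre-treatment.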

[5] = tested on: human cancer cell lines with alterations in the PI3K pathway; details: in vitro; cited from earlier work

CS(=O)(=O)N1CCc2c(-c3cnc(N)nc3)nc(N3CCOCC3)nc21 [CH5132799]
Antitumor activity [1]: significant antitumor activity
Treatment-related dry skin, number of patients ([2]; 2 mg QD (n=3), grade 1-2): 1
Treatment-related fatigue, number of patients ([2]; 2 mg QD (n=3), grade 1-2): 2
Treatment-related nausea, number of patients ([2]; 2 mg QD (n=3), grade 1-2): 1
Treatment-related nausea, number of patients ([2]; 4 mg QD (n=3), grade 1-2): 1
Treatment-related rash, number of patients ([2]; 4 mg QD (n=3), grade 1-2): 1
Treatment-related fatigue, number of patients ([2]; 8 mg QD (n=3), grade 1-2): 1
Treatment-related rash, number of patients ([2]; 8 mg QD (n=3), grade 1-2): 1
Treatment-related stomatitis, number of patients ([2]; 8 mg QD (n=3), grade 1-2): 1
Treatment-related anemia, number of patients ([2]; 8 mg QD (n=3), grade 3-4): 1
Treatment-related decreased appetite, number of patients ([2]; 16 mg QD (n=3), grade 1-2): 1
Treatment-related fatigue, number of patients ([2]; 16 mg QD (n=3), grade 1-2): 1
Treatment-related nausea, number of patients ([2]; 16 mg QD (n=3), grade 1-2): 2
Treatment-related decreased appetite, number of patients ([2]; 32 mg QD (n=4), grade 1-2): 2
Treatment-related fatigue, number of patients ([2]; 32 mg QD (n=4), grade 1-2): 1
Treatment-related nausea, number of patients ([2]; 32 mg QD (n=4), grade 1-2): 1
Patients with DLT (grade 3 LFT/transaminase elevation) ([2]; 48 mg BID): one of seven
Treatment-related abdominal pain, number of patients ([2]; 48 mg BID (n=7), grade 1-2): 1
Treatment-related diarrhea, number of patients ([2]; 48 mg BID (n=7), grade 1-2): 4
Treatment-related dry skin, number of patients ([2]; 48 mg BID (n=7), grade 1-2): 2
Treatment-related fatigue, number of patients ([2]; 48 mg BID (n=7), grade 1-2): 1
Treatment-related rash, number of patients ([2]; 48 mg BID (n=7), grade 1-2): 1
Treatment-related stomatitis, number of patients ([2]; 48 mg BID (n=7), grade 1-2): 3
Treatment-related anemia, number of patients ([2]; 48 mg BID (n=7), grade 3-4): 1
Treatment-related hyperglycemia, number of patients ([2]; 48 mg BID (n=7), grade 3-4): 1
Grade ≥3 gastrointestinal AEs ([2]; 48 mg BID cohort): No grade ≥3 gastrointestinal AEs
Patients with DLTs ([2]; 56 mg BID): Two of five
Treatment-related abdominal pain, number of patients ([2]; 56 mg BID (n=5), grade 1-2): 1
Treatment-related anemia, number of patients ([2]; 56 mg BID (n=5), grade 1-2): 1
Treatment-related decreased appetite, number of patients ([2]; 56 mg BID (n=5), grade 1-2): 2
Treatment-related diarrhea, number of patients ([2]; 56 mg BID (n=5), grade 1-2): 2
Treatment-related fatigue, number of patients ([2]; 56 mg BID (n=5), grade 1-2): 3
Treatment-related nausea, number of patients ([2]; 56 mg BID (n=5), grade 1-2): 3
Treatment-related rash, number of patients ([2]; 56 mg BID (n=5), grade 1-2): 3
Treatment-related stomatitis, number of patients ([2]; 56 mg BID (n=5), grade 1-2): 4
Treatment-related vomiting, number of patients ([2]; 56 mg BID (n=5), grade 1-2): 3
Treatment-related diarrhea, number of patients ([2]; 56 mg BID (n=5), grade 3-4): 2
Treatment-related hyperglycemia, number of patients ([2]; 56 mg BID (n=5), grade 3-4): 2
Treatment-related stomatitis, number of patients ([2]; 56 mg BID (n=5), grade 3-4): 1
Treatment-related abdominal pain, number of patients ([2]; 56 mg QD (n=3), grade 1-2): 1
Treatment-related diarrhea, number of patients ([2]; 56 mg QD (n=3), grade 1-2): 2
Treatment-related dry skin, number of patients ([2]; 56 mg QD (n=3), grade 1-2): 1
Treatment-related nausea, number of patients ([2]; 56 mg QD (n=3), grade 1-2): 1
Treatment-related rash, number of patients ([2]; 56 mg QD (n=3), grade 1-2): 1
Patients with DLTs ([2]; 72 mg BID): two of three
Treatment-related anemia, number of patients ([2]; 72 mg BID (n=3), grade 1-2): 1
Treatment-related decreased appetite, number of patients ([2]; 72 mg BID (n=3), grade 1-2): 2
Treatment-related diarrhea, number of patients ([2]; 72 mg BID (n=3), grade 1-2): 2
Treatment-related fatigue, number of patients ([2]; 72 mg BID (n=3), grade 1-2): 1
Treatment-related nausea, number of patients ([2]; 72 mg BID (n=3), grade 1-2): 1
Treatment-related stomatitis, number of patients ([2]; 72 mg BID (n=3), grade 1-2): 1
Treatment-related vomiting, number of patients ([2]; 72 mg BID (n=3), grade 1-2): 1
Treatment-related abdominal pain, number of patients ([2]; 72 mg BID (n=3), grade 3-4): 1
Treatment-related fatigue, number of patients ([2]; 72 mg BID (n=3), grade 3-4): 1
Treatment-related hyperglycemia, number of patients ([2]; 72 mg BID (n=3), grade 3-4): 1
Treatment-related anemia, number of patients ([2]; 96 mg QD (n=4), grade 1-2): 1
Treatment-related decreased appetite, number of patients ([2]; 96 mg QD (n=4), grade 1-2): 1
Treatment-related diarrhea, number of patients ([2]; 96 mg QD (n=4), grade 1-2): 3
Treatment-related dry skin, number of patients ([2]; 96 mg QD (n=4), grade 1-2): 2
Treatment-related fatigue, number of patients ([2]; 96 mg QD (n=4), grade 1-2): 1
Treatment-related nausea, number of patients ([2]; 96 mg QD (n=4), grade 1-2): 2
Treatment-related rash, number of patients ([2]; 96 mg QD (n=4), grade 1-2): 2
Treatment-related stomatitis, number of patients ([2]; 96 mg QD (n=4), grade 1-2): 2
Treatment-related vomiting, number of patients ([2]; 96 mg QD (n=4), grade 1-2): 2
Treatment-related diarrhea, number of patients ([2]; 96 mg QD (n=4), grade 3-4): 2
Patients with Grade ≥3 hyperglycemia ([2]; BID dosing schedule): Five
Maximum tolerated dose (MTD) ([2]; BID schedule, oral, 28-day cycles, patients with solid tumors): 48 mg
Recommended phase 2 dose (RP2D) ([2]; BID, oral): 48 mg
DLT ([2]; Cohort 7b, 48 mg BID, N=7, Cycle 1 Day 8): grade 3 elevated LFT at Cycle 1 Day 8
DLT ([2]; Cohort 8, 72 mg BID, N=3, Cycle 1): grade 3 cerebral encephalopathy; also recorded: grade 3 Fatigue
DLT ([2]; Cohort 9, 56 mg BID, N=5): grade 3 Diarrhea and stomatitis
DLTs ([2]; QD schedule): No DLTs
Maximum tolerated dose (MTD) ([2]; QD schedule, 2-96 mg, oral): not reached at 96 mg
Reversibility of DLTs ([2]; all DLTs): reversible
Grade 4 diarrhea ([2]; all dose levels): no grade 4 diarrhea reported
Patients with grade 3 diarrhea ([2]; all dose levels): Four
Treatment-related abdominal pain, number (%) of patients ([2]; all dose levels, Total (n=38)): 4 (11%)
Treatment-related anemia, number (%) of patients ([2]; all dose levels, Total (n=38)): 5 (13%)
Treatment-related decreased appetite, number (%) of patients ([2]; all dose levels, Total (n=38)): 8 (21%)
Treatment-related diarrhea, number (%) of patients ([2]; all dose levels, Total (n=38)): 13 (34%)
Treatment-related dry skin, number (%) of patients ([2]; all dose levels, Total (n=38)): 6 (16%)
Treatment-related fatigue, number (%) of patients ([2]; all dose levels, Total (n=38)): 11 (29%)
Treatment-related hyperglycemia, number (%) of patients ([2]; all dose levels, Total (n=38)): 5 (13%)
Treatment-related nausea, number (%) of patients ([2]; all dose levels, Total (n=38)): 12 (32%)
Treatment-related rash, number (%) of patients ([2]; all dose levels, Total (n=38)): 9 (24%)
Treatment-related stomatitis, number (%) of patients ([2]; all dose levels, Total (n=38)): 11 (29%)
Treatment-related vomiting, number (%) of patients ([2]; all dose levels, Total (n=38)): 6 (16%)
Patients with DLTs ([2]; all evaluable patients, run-in period and first cycle): five of 38
Diabetic ketoacidosis ([2]; all patients): No episodes of diabetic ketoacidosis
Drug-related deaths ([2]; all patients): No drug-related deaths
Grade of most drug-related adverse events ([2]; all patients): grade 1/2
Patients with drug-related diarrhea ([2]; all patients): 34%
Patients with drug-related nausea ([2]; all patients): 32%
Patients with fatigue (most common AEs) ([2]; all patients): 29%
Patients with nausea (most common AEs) ([2]; all patients): 32%
Patients with rash (most common AEs) ([2]; all patients): 24%
Inhibitory activity against class III PI3K (class III PI3K): no inhibitory activity
Inhibitory activity against mTOR [3]: no inhibitory activity
Maximal inhibition of p-AKT in PRP compared to baseline ([4]; achieved at dose levels of 32 mg): approximately 50%
Duration of target engagement (reduction in phosphorylation of AKT in PRP) ([4]; after single dose): less than 24 hours
Dose levels at which p-AKT was consistently reduced in PRP ([4]; p-AKT Ser473): 8 to 96 mg
Dose with significant inhibition of PI3K signalling (reduction of AKT phosphorylation) in PRP ([4]; single dose, 2 hrs post-dose): ≥ 32 mg
Antiproliferative effect [5]: strong antiproliferative effect
